Measurements collected from several papers.
Each line is one published result; the experiments were not run side by side.
Target: Protein kinase C alpha type (PRKCA, Homo sapiens, UniProt P17252)

SMILES | read-out | mode | method | tested at | measurement | value
CCN(CC)CCNC(=O)c1c(C)[nH]c(/C=C2\C(=O)Nc3ccc(F)cc32)c1C | enzyme activity | inhibitor |  | 10 µM | inhibition | 11%
FC(F)(F)Oc1cccc(-c2cnc3ccc(-c4ccncc4)nn23)c1 | enzyme activity | inhibitor | radiometric | 5 µM | activity vs control | 91%
CC/C(=N\NC(=O)NCc1cccc(O)c1)c1ccc(O)c(C)c1O | enzyme activity | inhibitor |  | 0.1 µM | inhibition | 2.6%
CCCOc1ccc(OC)c(F)c1C(=O)c1ccc(C(=O)N[C@@H]2CNC[C@H]2NC(=O)c2ccc3[nH]ncc3c2)cc1 | enzyme activity | inhibitor |  | 10 µM | remaining activity | 92%
Cn1c(=O)n(-c2ccc(C(C)(C)C#N)cc2)c2c3cc(-c4cnc5ccccc5c4)ccc3ncc21 | enzyme activity | inhibitor |  | 10 µM | remaining activity | 87%
CN(C)C[C@H]1CCn2c(c(C3=C(c4cn(C)c5ccccc45)C(=O)NC3=O)c3ccccc32)C1 | cell-free assay |  |  | 0.5 µM | remaining signal | 2.58%
C=CC(=O)Nc1cc(Nc2nccc(Nc3cc(Cl)c(F)cc3C(C)(C)O)n2)c(OC)cc1N1CC[C@@H](N(C)C)C1 | enzyme activity | inhibitor |  | 1 µM | inhibition | 13%
CS(=O)(=O)Nc1cccc(-c2csc(NC(=O)CSc3nc4nccnc4c(=O)n3CCc3ccccc3)n2)c1 | enzyme activity | inhibitor |  | 10 µM | inhibition | 1%
Cc1ccc(NC(=O)c2ccc(C)c(C(F)(F)F)c2)cc1C#Cc1nn(C2CCC(O)CC2)c2ncnc(N)c12 (stereo not shown) | cell-free assay |  |  | 10 µM | remaining signal | 110%
CN1CC(Oc2cnc(C#N)cc2-c2ccn3nc(NC(=O)C4CC4)cc3c2)C1 | enzyme activity | inhibitor |  | 1 µM | inhibition | 2%
COc1cc2ncnc(Nc3ccc(Oc4ccccc4)c(C)c3C)c2cc1OC | enzyme activity | inhibitor |  | 1 µM | inhibition | 8%
CCN(CC)c1ccc(C2=NNC(=O)CC2C)cc1[N+](=O)[O-] (stereo not shown) | enzyme activity | inhibitor |  | 10 µM | remaining activity | 21%
CNC(=O)c1cc(Oc2ccc(NC(=O)Nc3ccc(Cl)c(C(F)(F)F)c3)cc2)ccn1 | cell-free assay |  |  | 0.5 µM | remaining signal | 96.8%
O=C(Nc1cnn(-c2csc(C(=O)NC3COC3)c2)c1)Nc1c(F)cccc1Cl | enzyme activity | inhibitor |  | 5 µM | remaining activity | 90.7%
O=C1NC(=O)c2cc(Nc3ccc(F)cc3)c(Nc3ccc(F)cc3)cc21 | cell-free assay |  |  | 0.5 µM | remaining signal | 99.3%
CC(C)c1ccc(NC(=O)c2cccs2)c(-c2nc3ccccc3[nH]c2=O)c1 | enzyme activity | inhibitor |  | 1 µM | activity vs control | 100%
CN(c1ncccc1CNc1nc(Nc2ccc3c(c2)CC(=O)N3)ncc1C(F)(F)F)S(C)(=O)=O | enzyme activity | inhibitor |  | 1 µM | inhibition | 28.4%
CCN(CC)CCNC(=O)c1c(C)[nH]c(/C=C2\C(=O)Nc3ccc(F)cc32)c1C | enzyme activity | inhibitor |  | 1 µM | remaining activity | 102%
COc1cc(Cl)c(C(=O)N[C@@H](CN[C@H]2CC[C@@H](N)CC2)Cc2ccc(C#N)cc2)cc1-c1ccc(CN[C@H](C)c2ccc(C)cc2)o1 | enzyme activity | inhibitor |  | 1 µM | remaining activity | 97%
Cc1[nH]c(/C=C2\C(=O)Nc3ccc(F)cc32)c(C)c1C(=O)N[C@H]1CCN(C(=O)N(C)C)C1 | enzyme activity | inhibitor |  | 0.1 µM | remaining activity | 108%
COc1cc(Nc2cnc(C#N)c(O[C@H](C)CN(C)C)n2)ncc1-c1cnn(C)c1 | enzyme activity | inhibitor | radiometric | 10 µM | remaining activity | 102%
CC(C)(C)c1nc(-c2cccc(NS(=O)(=O)c3c(F)cccc3F)c2F)c(-c2ccnc(N)n2)s1 | enzyme activity | inhibitor | radiometric | 1 µM | remaining activity | 100%
